Laboratory results as given in ChEMBL document CHEMBL2401666, “Structure-based design of novel HCV NS5B thumb pocket 2 allosteric inhibitors with submicromolar gt1 replicon potency: discovery of a quinazolinone chemotype” (Bioorg Med Chem Lett, 2013).

Assays:
[1] = Lipophilicity, log D of the compound at pH 7.4; type: physicochemical; settings: buffer
[2] = Half life in rat liver microsomes at 2 uM; type: ADME, Microsome
[3] = Permeability across apical to basolateral side in human Caco2 cells at 10 uM; type: ADME, cell-based; settings: Caco-2, read-out: permeability
In short: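 Caco-2 monolayer, apical-to-basolateral transport at 10 µM across a pH 6.8–7.4 gradient; apparent permeability in cm/s ×10^-6.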

[4] = Half life in human liver microsomes at 2 uM; type: ADME, Microsome

O=c1ncn(CC2CCCC2)c2ccc(Oc3ncccc3C(F)(F)F)cc12
logD [1]: 3.3

O=c1ncn(Cc2c(F)cc(F)cc2F)c2ccc(Oc3ccccc3C(F)(F)F)cc12
logD [1]: 4.2

O=c1ncn(Cc2c(F)cc(F)cc2F)c2ccc(Oc3ccccc3)cc12
logD [1]: 3.2

O=c1nc[nH]c2ccc(Oc3ncccc3C(F)(F)F)cc12
logD [1]: 2.5

Cc1ccc(Cn2cnc(=O)c3cc(Oc4ncccc4C(F)(F)F)ccc32)cc1
logD [1]: 3.7

COc1ccnc(Oc2ccc3c(c2)c(=O)ncn3Cc2c(F)cc(F)cc2F)c1C(F)(F)F
half-life at 2 µM [2]: 15 min
Papp A→B at 10 µM [3]: 7.9 ×10⁻⁶ cm/s
half-life at 2 µM [4]: 84 min
logD [1]: 3.3

CC(C)N(c1ccc(Oc2ccccc2C(F)(F)F)cc1C(=O)O)C(=O)[C@H]1CC[C@H](C)CC1
half-life at 2 µM [2]: 92 min
Papp A→B at 10 µM [3]: 17 ×10⁻⁶ cm/s
half-life at 2 µM [4]: 119 min

O=c1ncn(Cc2ccc(F)cc2F)c2ccc(Oc3ncccc3C(F)(F)F)cc12
half-life at 2 µM [2]: 31 min
Papp A→B at 10 µM [3]: 13 ×10⁻⁶ cm/s
half-life at 2 µM [4]: 110 min

O=c1ncn(Cc2ccc(F)cc2F)c2ccc(Oc3ccncc3C(F)(F)F)cc12
logD [1]: 3

COc1ccnc(Oc2ccc3c(c2)c(=O)ncn3Cc2ccc(F)cc2F)c1C(F)(F)F
half-life at 2 µM [2]: 26 min
Papp A→B at 10 µM [3]: 11 ×10⁻⁶ cm/s
half-life at 2 µM [4]: 80 min
logD [1]: 3.5

O=c1ncn(Cc2c(F)cc(F)cc2F)c2ccc(Oc3cnccc3C(F)(F)F)cc12
logD [1]: 3

Cc1ccc(Cn2cnc(=O)c3cc(Oc4ncccc4C(F)(F)F)ccc32)c(F)c1
half-life at 2 µM [2]: 15 min
Papp A→B at 10 µM [3]: 8.4 ×10⁻⁶ cm/s
half-life at 2 µM [4]: 45 min
logD [1]: 3.8

CC(C)N(c1ccc(Oc2ncccc2C(F)(F)F)cc1C(=O)O)C(=O)[C@H]1CC[C@H](C)CC1
half-life at 2 µM [2]: 60 min
Papp A→B at 10 µM [3]: 19 ×10⁻⁶ cm/s
half-life at 2 µM [4]: 69 min

O=c1ncn(Cc2c(F)cc(F)cc2F)c2ccc(Oc3cccnc3C(F)(F)F)cc12
half-life at 2 µM [2]: 22 min
Papp A→B at 10 µM [3]: 11 ×10⁻⁶ cm/s
half-life at 2 µM [4]: > 300 min
logD [1]: 2.9

O=c1ncn(Cc2c(F)cc(F)cc2F)c2ccc(Oc3ncccc3C(F)(F)F)cc12
half-life at 2 µM [2]: 38 min
Papp A→B at 10 µM [3]: 12 ×10⁻⁶ cm/s
half-life at 2 µM [4]: 123 min
logD [1]: 3.3

COc1ccc2c(c1)c(=O)ncn2Cc1ccc(F)cc1F
logD [1]: 1.8

O=c1ncn(Cc2ccc(Br)cc2F)c2ccc(Oc3ncccc3C(F)(F)F)cc12
half-life at 2 µM [2]: 60 min
Papp A→B at 10 µM [3]: 7.1 ×10⁻⁶ cm/s
half-life at 2 µM [4]: 93 min

O=c1ncn(Cc2ccc(F)cc2F)c2cc(F)c(Oc3ncccc3C(F)(F)F)cc12
logD [1]: 3.9
